Drawing on ChEMBL document CHEMBL4041502, “Zoanthamine-Type Alkaloids from the Zoanthid Zoanthus kuroshio Collected in Taiwan and Their Effects on Inflammation” (2016), this text covers inhibition for 13 compounds.

Experiment [1] concerns Neutrophil. Description: Anti-inflammatory activity in human neutrophils assessed as inhibition of fMLP/CB-induced superoxide anion production by measuring reduction of ferricytochrome c at 10 uM pretreated for 5 mins followed by fMLP/CB addition measured after 10 mins by spectrophotometric method relative to control. It is filed as functional. A digest of the protocol:
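Donor neutrophils (healthy, 20−35 y) held 2 min at 37 °C in 0.5 mg/mL ferricytochrome c with 1 mM Ca2+, then 5 min with compound, then fMLP 100 nM/cytochalasin B 1 μg/mL for 10 min. Continuous 550 nm read with stirring. SOD-inhibitable (100 U/mL) difference converted using ε = 21.1/mM/10 mm. Inhibition % at 10 μM, mean ± SEM (n = 3, 4).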

The subject of experiment [2] is Neutrophil. Put plainly: Anti-inflammatory activity in human neutrophils assessed as inhibition of fMLP/CB-induced elastase release at 10 uM using MeO-Suc-Ala-Ala-Pro-Val-p-nitroanilide as a substrate pretreated for 5 mins followed by fMLP/CB addition relative to control. It is filed as functional. The gist of the method: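 Neutrophils from healthy donors aged 20−35 (venipuncture), equilibrated at 37 °C for 2 min with 100 μM MeO-Suc-Ala-Ala-Pro-Val-p-nitroanilide, then exposed to compound 5 min. Stimulus: 100 nM fMLP plus 0.5 μg/mL cytochalasin B. Elastase release followed continuously at 405 nm. Percent inhibition at 10 μM versus control, mean ± SEM (n = 3, 4).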

As for `CC1=CC(=O)[C@@H]2[C@@H](C1)[C@]13CO[C@@]4([C@H]1O)N1C[C@H]5C[C@H](C)C[C@@]1(O5)[C@@H](O)C[C@@]4(C)[C@]1(COC(=O)C1)[C@H]3C(=O)[C@@H]2C`, the results for the inhibition at 10 µM in the experiment on Neutrophil [1] and in the experiment on Neutrophil [2] were 11% and 27%, respectively.
For `CC1=CC(=O)[C@@H]2[C@@H](C1)[C@]1(C)C=C3N4C[C@H]5C[C@H](C)C[C@]4(CC[C@@]3(C)[C@]3(COC(=O)C3)[C@H]1C(=O)[C@@H]2C)O5` the same measures were 18% and 30%.
For `CC1=CC(=O)[C@H]2[C@@H](C1)[C@]13CO[C@@]4([C@H]1O)N1C[C@H]5C[C@H](C)C[C@]1(CC[C@@]4(C)[C@]1(COC(=O)C1)[C@H]3C(=O)[C@@H]2C)O5` the same measures were 15% and 13%.
For `CC1=CC(=O)[C@@H]2[C@@H](C1)C13C=C4N5C[C@H]6C[C@H](C)C[C@]5(CC[C@@]4(C)[C@]4(COC(=O)C4)[C@H]1[C@@](O)(OC3)[C@@H]2C)O6` the same measures were 17% and 17%.
Consider `CC1=CC(=O)[C@H]2[C@@H](C1)[C@]13CO[C@@]4(C1=O)N1C[C@H]5C[C@H](C)C[C@]1(CC[C@@]4(C)[C@]1(COC(=O)C1)[C@H]3C(=O)[C@@H]2C)O5`, for which the results for the inhibition at 10 µM in the experiment on Neutrophil [1] and in the experiment on Neutrophil [2] were 14% and 23%, respectively.
For `CO[C@@H]1[C@@H](C)C[C@@H]2CN3[C@@]1(CC[C@@]1(C)[C@]4(COC(=O)C4)[C@H]4C(=O)[C@H](C)[C@@H]5C(=O)C=C(C)C[C@H]5[C@@]45CO[C@@]31C5=O)O2`, in that order: 20% and 33%.
For `CC1=CC(=O)[C@@H]2[C@@H](C1)[C@]13CO[C@@]4(C1=O)N1C[C@H]5C[C@H](C)C[C@]1(CC[C@@]4(C)[C@]1(COC(=O)C1)[C@H]3C(=O)[C@@H]2C)O5`, in that order: 7% and 27%.
For `CC1=CC(=O)[C@@H]2[C@@H](C1)[C@]13CO[C@@]4([C@H]1Cl)N1C[C@H]5C[C@H](C)C[C@]1(CC[C@@]4(C)[C@]1(COC(=O)C1)[C@H]3C(=O)[C@@H]2C)O5` the same measures were 23% and 25%.
`CC1=CC(=O)[C@@H]2[C@@H](C1)C13C=C4N5C[C@H]6C[C@H](C)[C@@H](I)[C@]5(CC[C@@]4(C)[C@]4(COC(=O)C4)[C@H]1[C@@](O)(OC3)[C@@H]2C)O6`: the inhibition (usually how much of the control response was suppressed) at 10 µM was 24% in the experiment on Neutrophil [1] and 43% with Neutrophil [2].
For `CC1=CC(=O)[C@@H]2[C@@H](C1)C13C=C4N5C[C@@H]6O[C@@]5(CC[C@@]4(C)[C@]4(COC(=O)C4)[C@H]1[C@@](O)(OC3)[C@@H]2C)C[C@@H](C)[C@@H]6O`, in that order: 14% and 25%.
For `CC1=CC(=O)[C@@H]2[C@@H](C1)[C@]13CO[C@@]4(C1=O)N1C[C@H]5C[C@H](C)C[C@@]1(O5)[C@@H](O)C[C@@]4(C)[C@]1(COC(=O)C1)[C@H]3C(=O)[C@@H]2C` the same measures were 13% and 15%.
For `CC1=CC(=O)[C@@H]2[C@@H](C1)[C@]13CO[C@@]4([C@H]1O)N1C[C@H]5C[C@H](C)C[C@]1(CC[C@@]4(C)[C@]1(COC(=O)C1)[C@H]3C(=O)[C@@H]2C)O5` the same measures were 9% and 6%.
Regarding `O=c1cc(N2CCOCC2)oc2c(-c3ccccc3)cccc12` [LY-294002], the inhibition at 10 µM worked out at 99% in the experiment with Neutrophil [1] and 73% in the experiment on Neutrophil [2].
